Only some compounds are listed: those with a hit (about 2.2% of all), similar ones and a draw of the others.
SMARCA2 act: SMARCA2 function activation, primary screen | MG213 cells, MMTV-luciferase reporter, dexamethasone, overnight | activation, % at 9.1 µM | actives 1% (n = 370,000) | AID 652017; in the data active = activation above about 7.8%
COUP-TFII inh: inhibitors of human COUP-TFII (NR2F2); P24468; HEK293T NGFI-A luciferase reporter, luminescence; inhibition, % at 8.6 µM; actives 0.7% (n = 370,000);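 active = inhibition above a per-plate cutoff, mean inhibition of test wells between control levels plus 3 SD, cut at about 38% in these data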;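 note: cells cotransfected with COUP-TFII expression vector driving the NGFI-A reporter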
Target sequence (P24468 whole entry, looked up): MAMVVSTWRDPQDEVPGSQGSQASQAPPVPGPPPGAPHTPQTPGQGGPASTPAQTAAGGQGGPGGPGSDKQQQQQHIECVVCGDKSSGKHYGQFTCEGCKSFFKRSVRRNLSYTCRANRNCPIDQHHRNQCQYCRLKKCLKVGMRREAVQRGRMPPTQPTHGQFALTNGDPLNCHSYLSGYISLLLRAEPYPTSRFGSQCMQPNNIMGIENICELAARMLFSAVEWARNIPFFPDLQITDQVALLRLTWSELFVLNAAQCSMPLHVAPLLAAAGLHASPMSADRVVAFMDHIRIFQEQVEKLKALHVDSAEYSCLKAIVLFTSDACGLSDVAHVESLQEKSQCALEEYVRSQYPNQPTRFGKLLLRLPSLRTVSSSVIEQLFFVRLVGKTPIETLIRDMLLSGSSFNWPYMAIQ
NR2E3 ag-1: activates human photoreceptor nuclear receptor NR2E3; inhibition of corepressor binding, % at 4.78 µM; actives 0.12% (n = 320,000); AID 2300; GST-NR2E3/biotin-RetCOR TR-FRET, 1536-well;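 active = percent inhibition above the cutoff of mean plus 3 SD of all tested compounds, set per screening campaign, cut at about 20% in these data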
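Format: 1536-well format; test system: GST-NR2E3 and biotin-RetCOR proteins; read-out basis: percent inhibition of TR-FRET ratio; timing: 5 h incubation at 4 °C; detection: time-resolved FRET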
GalR3 antag: antagonists of human GalR3 | O60755 | HEK293 GalR3-CNG cAMP membrane potential fluorescence; galR3 body fused to GalR1 C-terminus | inhibition, % at 3 µM | actives 0.44% (n = 360,000) | AID 651719;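 active = inhibition above the screen-wide average plus 3 SD, cut at about 13% in these data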;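 note: forskolin and galanin both at EC90 stimulate the cells; cAMP rise reported by CNG channel membrane potential dye signal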
Target sequence (O60755 1-299 limits assumed): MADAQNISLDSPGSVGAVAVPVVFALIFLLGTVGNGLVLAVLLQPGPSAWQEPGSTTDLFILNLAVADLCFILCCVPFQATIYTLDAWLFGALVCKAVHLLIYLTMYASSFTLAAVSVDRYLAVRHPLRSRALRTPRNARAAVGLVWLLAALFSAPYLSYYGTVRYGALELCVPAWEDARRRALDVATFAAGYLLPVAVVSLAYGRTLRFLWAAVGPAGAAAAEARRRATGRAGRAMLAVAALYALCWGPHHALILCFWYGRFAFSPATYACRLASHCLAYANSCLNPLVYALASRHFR
NR2E3 ag-2: activates human NR2E3 receptor; Q9Y5X4; CHO-S Gal4-NCOR/VP16-NR2E3 two-hybrid, luciferase; inhibition of corepressor binding, % at 3.98 µM; actives 0.35% (n = 360,000); AID 602229;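 active = inhibition above the mean of all tested compounds plus 3 SD, cut at about 70% in these data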;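 note: higher means lower luciferase signal from less NR2E3 corepressor binding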
SMARCA2 conf: confirmation of SMARCA2 (BRM) function activators. MG213 cells, MMTV-luciferase with dexamethasone, luminescence, overnight; MG213 cells expressing E1A, Rb sequestered; DMSO wells 0%, reference activator 100%. shares compounds with SMARCA2 act. actives 30% (n = 3,500). activation, % at 9.1 µM;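 active = activation above its plate's cutoff, the mean activation of tested wells plus 3 SD, cut at about 7.9% in these data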
GAL4-VP16 Luc: counter-screen for SMARCA2 activators: GAL4-VP16 luciferase reporter activation. actives 41% (n = 3,500). shares compounds with SMARCA2 act. HEK293 GAL4-VP16 pG5luc reporter, luciferase luminescence; scaled: DMSO wells 0%, SAHA wells 100%. AID 686939. activation, % at 9.1 µM;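 active = activation above the solvent-only control well mean plus 3 SD, averaged across control plates, cut at about 5.2% in these data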
A number is an active result.

Results for O=C(Nc1ccccc1Cl)c1cc2ccccc2o/c1=N\O ?
SMARCA2 act: 11; COUP-TFII inh: inactive; NR2E3 ag-1: inactive; GalR3 antag: inactive; NR2E3 ag-2: inactive; SMARCA2 conf: 15; GAL4-VP16 Luc: 16

Results for O=[N+]([O-])c1ccc(SCCc2ccccn2)cc1 ?
SMARCA2 act: 12; COUP-TFII inh: inactive; NR2E3 ag-1: inactive; GalR3 antag: inactive; NR2E3 ag-2: inactive; SMARCA2 conf: inactive; GAL4-VP16 Luc: inactive

What do the screens show for `CCN(C[C@H]1N[C@@](Cc2ccccc2)(C(=O)OC)[C@H]2C(=O)N(Cc3ccccc3)C(=O)[C@@H]12)S(=O)(=O)c1ccc(C)cc1`?
SMARCA2 act: 10; COUP-TFII inh: inactive; GalR3 antag: inactive; NR2E3 ag-2: inactive; SMARCA2 conf: inactive; GAL4-VP16 Luc: inactive

Results for O=C(Nc1nnc(SCC(=O)N2CCCc3ccccc32)s1)c1cccc2ccccc12 ?
SMARCA2 act: inactive; COUP-TFII inh: inactive; NR2E3 ag-1: inactive; GalR3 antag: inactive; NR2E3 ag-2: inactive

How did COc1ccc(NC(=O)/C=C/c2cccc(F)c2)cn1 do in these assays?
SMARCA2 act: 12; COUP-TFII inh: inactive; NR2E3 ag-1: inactive; GalR3 antag: inactive; NR2E3 ag-2: inactive; SMARCA2 conf: inactive; GAL4-VP16 Luc: 10

Results for Cc1cc(S(=O)(=O)N2CCC3(CC2)OCCO3)c(C)cc1Cl ?
SMARCA2 act: 12; COUP-TFII inh: inactive; NR2E3 ag-1: inactive; GalR3 antag: inactive; NR2E3 ag-2: inactive; SMARCA2 conf: inactive; GAL4-VP16 Luc: inactive

Results for Cc1cc2cc(C(c3nnnn3C(C)(C)C)N(Cc3ccco3)CC3CCCO3)c(=O)[nH]c2cc1C (stereo not drawn) ?
SMARCA2 act: inactive; COUP-TFII inh: inactive; NR2E3 ag-1: inactive; GalR3 antag: inactive; NR2E3 ag-2: inactive

What do the screens show for `CNc1nc(SCC(=O)Nc2ccc(Cl)c(Cl)c2)nc(N2CCOCC2)n1`?
SMARCA2 act: inactive; COUP-TFII inh: inactive; NR2E3 ag-1: inactive; GalR3 antag: inactive; NR2E3 ag-2: inactive

What do the screens show for `CCOC(=O)c1nc2ccccc2c(=O)[nH]1`?
SMARCA2 act: 9.3; COUP-TFII inh: inactive; NR2E3 ag-1: inactive; GalR3 antag: inactive; NR2E3 ag-2: inactive; SMARCA2 conf: inactive; GAL4-VP16 Luc: inactive

What do the screens show for `Cc1cc(C)cc(OC(C)CCN2CCC(C(O)(c3ccccc3)c3ccccc3)CC2)c1` (stereo not drawn)?
SMARCA2 act: inactive; COUP-TFII inh: inactive

How did COC(=O)CCCNC(=O)c1ccc(OC2CCN(CCc3ccccc3)CC2)cc1 do in these assays?
SMARCA2 act: inactive; COUP-TFII inh: inactive; NR2E3 ag-1: inactive; GalR3 antag: inactive; NR2E3 ag-2: inactive

What do the screens show for `Cc1c(Cl)cccc1NC(CC(=O)c1ccccc1)C(=O)O` (stereo not drawn)?
SMARCA2 act: 9.7; COUP-TFII inh: inactive; NR2E3 ag-1: inactive; GalR3 antag: inactive; NR2E3 ag-2: inactive; SMARCA2 conf: inactive; GAL4-VP16 Luc: inactive

How did CC1=C(C(=O)N2CCCC(C(=O)c3cccc(C(F)(F)F)c3)C2)OCCO1 (stereo not drawn) do in these assays?
SMARCA2 act: inactive; COUP-TFII inh: inactive; NR2E3 ag-1: inactive; GalR3 antag: inactive; NR2E3 ag-2: inactive

What do the screens show for `CCn1c(SCC(=O)Nc2ccc(C(N)=O)cc2)nc2sc(C)c(C)c2c1=O`?
SMARCA2 act: inactive; COUP-TFII inh: inactive

What do the screens show for `Cc1ccc(NC(=O)OC(C)CNC(=O)Oc2cccc(C)c2)cc1` (stereo not drawn)?
SMARCA2 act: 11.3; COUP-TFII inh: inactive; NR2E3 ag-1: inactive; GalR3 antag: inactive; NR2E3 ag-2: inactive; SMARCA2 conf: 8.0; GAL4-VP16 Luc: inactive

Results for O=C(COC(=O)c1ccc(Cl)nc1)Nc1ccc2c(c1)CCC2 ?
SMARCA2 act: 9.1; COUP-TFII inh: inactive; GalR3 antag: inactive; NR2E3 ag-2: inactive; SMARCA2 conf: inactive; GAL4-VP16 Luc: inactive

How did O=C(Nc1ccc(-c2nc3ccccc3[nH]2)cc1)C1CCCN(Cc2ccn[nH]2)C1 (stereo not drawn) do in these assays?
SMARCA2 act: 18; COUP-TFII inh: inactive; GalR3 antag: inactive; NR2E3 ag-2: inactive; SMARCA2 conf: inactive; GAL4-VP16 Luc: inactive

How did CCc1ccccc1-c1cc(C(=O)OC)c2n(c1=O)CCC2 do in these assays?
SMARCA2 act: inactive; COUP-TFII inh: inactive

Results for COc1cccc(/C=N/N=C(\N)c2nonc2N)c1O ?
SMARCA2 act: 8.6; COUP-TFII inh: inactive; NR2E3 ag-1: inactive; GalR3 antag: inactive; NR2E3 ag-2: inactive; SMARCA2 conf: inactive; GAL4-VP16 Luc: 12

Results for O=C(Nc1cc(S(=O)(=O)N2CCOCC2)ccc1N1CCCC1)c1cc2c(s1)CCCC2 ?
COUP-TFII inh: inactive

Results for CSc1nsc(SCC(=O)Nc2ccccc2)n1 ?
SMARCA2 act: 8.8; COUP-TFII inh: inactive; NR2E3 ag-1: inactive; GalR3 antag: inactive; NR2E3 ag-2: inactive; SMARCA2 conf: inactive; GAL4-VP16 Luc: inactive

Results for COc1ccccc1OCc1ccc(C(=O)NC(C)(C)C)o1 ?
SMARCA2 act: inactive; COUP-TFII inh: inactive; NR2E3 ag-1: inactive; GalR3 antag: inactive; NR2E3 ag-2: inactive

Results for Cc1nc2ccc(NS(=O)(=O)c3ccc(F)cc3F)cc2s1 ?
SMARCA2 act: inactive; COUP-TFII inh: inactive; NR2E3 ag-1: inactive; GalR3 antag: inactive; NR2E3 ag-2: inactive

What do the screens show for `O=C1CCC[C@H]2Cc3nc4cccc(Cl)c4cc3C[C@]23CCCN13`?
COUP-TFII inh: inactive

Results for COC(=O)[C@]12C[C@H](CC(=O)NCc3ccc(OC)c(OC)c3)C(=O)N(Cc3ccc(Cl)cc3Cl)C1=C[C@H](C(C)C)O[C@@H]2C1CC1 ?
SMARCA2 act: inactive; COUP-TFII inh: inactive

Results for O=[N+]([O-])c1cc(Cl)ccc1NCCNS(=O)(=O)c1ccccc1 ?
SMARCA2 act: 16; COUP-TFII inh: inactive; NR2E3 ag-1: inactive; GalR3 antag: inactive; NR2E3 ag-2: inactive; SMARCA2 conf: inactive; GAL4-VP16 Luc: inactive

Results for O=C(/C=C/c1ccco1)N1CCc2ccccc21 ?
SMARCA2 act: 9.6; COUP-TFII inh: inactive; NR2E3 ag-1: inactive; GalR3 antag: inactive; NR2E3 ag-2: inactive; SMARCA2 conf: 16.5; GAL4-VP16 Luc: 10.0

How did Cc1ccc(-c2nc(-c3ccncc3)no2)cc1C do in these assays?
SMARCA2 act: inactive; COUP-TFII inh: inactive; NR2E3 ag-1: inactive; GalR3 antag: inactive; NR2E3 ag-2: inactive

How did N#Cc1cc(Oc2cccc3cccnc23)c(-n2nnc3ccccc32)cc1C#N do in these assays?
SMARCA2 act: 13.8; COUP-TFII inh: inactive; NR2E3 ag-1: inactive; GalR3 antag: inactive; NR2E3 ag-2: inactive; SMARCA2 conf: inactive; GAL4-VP16 Luc: inactive

How did COc1ccc(CN(C)C(=O)c2ccc3c(=O)n4c(nc3c2)CCC4)cc1 do in these assays?
SMARCA2 act: 8.2; COUP-TFII inh: inactive; NR2E3 ag-1: inactive; GalR3 antag: inactive; NR2E3 ag-2: inactive; SMARCA2 conf: inactive; GAL4-VP16 Luc: inactive

Results for CNc1ccccc1/C(O)=C(\C#N)C(=O)NCc1cccs1 ?
SMARCA2 act: inactive; COUP-TFII inh: inactive
